# Source: PMC2948526 (Antiviral chemistry & chemotherapy, 2010)
# How the values were obtained:
# Ad4 = Ad4 yield reduction assay; type: cell-based, human adenovirus type-4; conditions: A549 cells, 10 μM olomoucine II, 100 μM cidofovir or both
# In short: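 Confluent A549 monolayers were infected with 2,000 PFU/well Ad4 (multistep growth curve, MOI 0.01) for 1 h at 37°C with rocking. They were rinsed, then kept in medium with 10 μM test compound, 100 μM cidofovir, or both. Cells and media were harvested separately at 6–96 h, and released and total virus were titrated on A549 cells. The 0 h point is the inoculum.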
# [1] = tested on: human fetal foreskin fibroblast cells; experiment: Apoptosis as caspase-3/7 activity; type: cell-based; conditions: 15–50 μM olomoucine II; 24, 48, 72 h
# In short: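 Confluent HFFF cells (DMEM, 10% heat-inactivated FBS) were exposed for 24, 48 or 72 h to test compound dilutions, to mock treatment, or to serum deprivation. Caspase-3/7 activity was read by Caspase-Glo 3/7 luminescence, following the kit protocol. Values are blank-subtracted relative luminescence units ± SD.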
# HFFF cells = experiment: WST-1 cytotoxicity assay, HFFF cells; type: cell-based, human; conditions: 2.4–5.3 μM olomoucine II, WST-1, fibroblasts
# [2] = WST-1 cytotoxicity assay, HFFF cells; type: cell-based, human; conditions: human, HFFF cells (human fetal foreskin fibroblasts), confluent
# [3] = WST-1 cytotoxicity assay, A549 cells; type: cell-based; conditions: human, A549 cells (human lung carcinoma epithelial cells)
# In short: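 A549 cells were grown in DMEM with 10% heat-inactivated FBS and antibiotics, then exposed to test compound. Viability was measured with a WST-1 kit, following the kit protocol, as absorbance at 450 nm.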
# CDK9 = conditions: cited from earlier work
Structure (SMILES),Reduction of total virus yield (Ad4; 24 h post-infection),Reduction of total virus yield (Ad4; 48 h post-infection) [log],Reduction of total virus yield (Ad4; 96 h post-infection),Caspase-3/7 activity [1],Cytotoxicity at antiviral IC50 levels (HFFF cells),CC50 at 24 h [2] [µM],CC50 at 48 h [2] [µM],CC50 at 72 h [2] [µM],CC50 at 96 h [2] [µM],CC50 at 168 h [2] [µM],CC50 at 48 h [3] [µM],CC50 at 96 h [3] [µM],CC50 at 120 h [3] [µM],Higher inhibitory activity for CDK9 compared with roscovitine (CDK9) [fold]
"Nc1ccn(C[C@@H](CO)OCP(=O)(O)O)c(=O)n1 [Cidofovir, (S)-1-[3-hydroxy-2-(phosphonylmethoxy)propyl]-cytosine, reference compound]",2 log (log10 PFU),2,3 log,–,–,–,–,–,–,–,–,–,–,–
"CC[C@H](CO)Nc1nc(NCc2ccccc2O)c2ncn(C(C)C)c2n1 [Olomoucine II, 6-(2-hydroxybenzylamino)-2-{[(1R)-(hydroxymethyl)propyl]amino}-9-isopropylpurine]",5 log (log10 PFU),1,no overall effect on virus yield,caspase activation,no significant cytotoxicity was detected,> 100,73 ± 4,16 ± 2,17 ± 2,16 ± 3,> 100,> 100,> 100,10
"CC[C@H](CO)Nc1nc(NCc2ccccc2)c2ncn(C(C)C)c2n1 [Roscovitine, 2-(R)-(1-ethyl-2-hydroxyethylamino)-6-benzylamino-9-isopropylpurine, reference compound]",–,–,–,–,–,> 100,84 ± 5,21 ± 2,–,30 ± 4,> 100,> 100,> 100,–
